Screens deposited in PubChem by several laboratories.
The list is not random: actives were taken first. Their share in the collection is about 1.8%.
A1 inh = inhibitors of the anti-apoptotic protein A1, read as caspase activation. MEF A1-2A-BIM cells, Caspase-Glo 3/7 luminescence, 3 h; percent of clofoctol response, vehicle zero. caspase activation, % (no concentration beside the values). AID 2462. actives 0.066% (n = 330,000);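 active = over half of replicate activation scores above 10%, or exactly half above 10 with the replicate mean above 10; inconclusive = replicate mean below 10 yet half the replicates above 10; inactive = over half of replicates below 10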
ATG4B inhibitor = inhibitors of human ATG4B cysteine protease. Q9Y4P1. inhibition, % at 8.33 µM. ATG4B cleavage of LC3-PLA2, NBD-HPC fluorescence, 1 h. actives 0.51% (n = 340,000); in the data active = inhibition above about 40%
HDAC3 inh = inhibitors of human histone deacetylase 3; actives 0.15% (n = 320,000); O15379; inhibition, % at 8.3 µM; recombinant HDAC3, fluorogenic peptide/trypsin coupled, fluorescence; in the data active = inhibition above about 26%, passing the limit was not always enough; inconclusive = no clear call, values can overlap the other calls
AI-2 QS mod = modulators of Vibrio harveyi AI-2 quorum sensing system; activity change, % at 7.5 µM; actives 0.4% (n = 300,000); Vibrio harveyi JMH597 AI-2 luminescence/OD600 ratio, 9 h; hits give low values; strain lacks LuxN and CqsS sensors; 0 = neutral-control median; AID 2094; in the data active = activity change below about -75%, passing the limit was not always enough; inconclusive = no clear call, values can overlap the other calls;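 also: luminescence divided by OD600 gain over 9 h not by final OD600 alone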
HKDC1 inhibitor = inhibitors of human hexokinase HKDC1 | Q2TB90 | inhibition, % at 20 µM | actives 0.16% (n = 340,000) | AID 493160 | recombinant HKDC1, G6PDH/diaphorase resazurin coupled fluorescence;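 active = inhibition above about 35% when tested at 20 µM, limit read from the data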;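 also: plate controls were DMSO wells with enzyme for no effect and DMSO wells lacking enzyme for full effect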
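Material – in-house recombinant HK5 (HKDC1) enzyme · Quantity – HKDC1 at 5 µg/mL · Buffer or medium – pH 8.0 Tris buffer with 10 mM MgCl2 · Reagent – glucose with 1 mM ATP · Dosing – single 20 µM dose · Times – reaction time 90 min, room temperature, protected from light · Technique – resorufin fluorescence at 613 nm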
LANA-H2A inh = blocks KSHV LANA binding to histone H2A/H2B | Q9QR71 | cell-free LANA-H2A/H2B peptide, fluorescence polarization | inhibition, % (test concentration not listed) | actives 0.6% (n = 320,000) | AID 2629; in the data active = inhibition mostly above about 10%, no sharp cut-off; inactive = mostly below about 6.7%
Target sequence (Q9QR71 whole entry, looked up): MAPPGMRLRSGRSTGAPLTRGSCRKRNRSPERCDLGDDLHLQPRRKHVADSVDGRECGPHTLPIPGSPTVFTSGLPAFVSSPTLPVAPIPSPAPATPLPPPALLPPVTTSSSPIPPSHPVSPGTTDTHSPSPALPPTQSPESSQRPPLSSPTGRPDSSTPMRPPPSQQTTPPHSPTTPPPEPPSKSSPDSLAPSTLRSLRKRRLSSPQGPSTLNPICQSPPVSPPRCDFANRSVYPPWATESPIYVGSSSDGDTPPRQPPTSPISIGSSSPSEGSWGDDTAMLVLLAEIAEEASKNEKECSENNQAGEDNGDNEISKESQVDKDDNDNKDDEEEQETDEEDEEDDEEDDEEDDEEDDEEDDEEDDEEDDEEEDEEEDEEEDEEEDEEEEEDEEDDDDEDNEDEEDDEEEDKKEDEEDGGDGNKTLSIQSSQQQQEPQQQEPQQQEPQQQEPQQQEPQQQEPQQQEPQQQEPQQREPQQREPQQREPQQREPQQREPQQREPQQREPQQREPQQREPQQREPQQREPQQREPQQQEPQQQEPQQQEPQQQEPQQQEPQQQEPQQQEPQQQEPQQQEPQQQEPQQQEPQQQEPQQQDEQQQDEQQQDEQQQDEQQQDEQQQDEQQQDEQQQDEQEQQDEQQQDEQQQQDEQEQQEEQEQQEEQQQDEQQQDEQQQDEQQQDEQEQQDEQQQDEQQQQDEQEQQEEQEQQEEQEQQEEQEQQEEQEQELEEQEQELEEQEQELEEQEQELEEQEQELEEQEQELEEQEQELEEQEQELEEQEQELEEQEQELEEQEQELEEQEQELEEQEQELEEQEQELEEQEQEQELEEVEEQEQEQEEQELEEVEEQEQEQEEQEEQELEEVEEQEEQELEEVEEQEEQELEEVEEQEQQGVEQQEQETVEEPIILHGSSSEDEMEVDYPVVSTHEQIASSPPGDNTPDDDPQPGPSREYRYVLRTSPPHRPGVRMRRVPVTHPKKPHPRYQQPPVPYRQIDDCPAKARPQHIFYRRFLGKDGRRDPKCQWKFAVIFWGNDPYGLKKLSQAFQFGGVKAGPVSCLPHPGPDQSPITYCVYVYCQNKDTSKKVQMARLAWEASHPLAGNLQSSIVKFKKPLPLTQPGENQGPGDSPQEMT
JMH597 growth rt = retest: blocks Vibrio harveyi JMH597 growth | shares compounds with AI-2 QS mod | OD600 absorbance, 9 h; lacks LuxN and CqsS sensors | growth inhibition, % at 7.5 µM | actives 1% (n = 750);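 active = every replicate shows growth inhibition above 50%; inconclusive = at least half, but not all, replicates pass that cutoff; inactive = fewer than half of replicates pass it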
BB721 lum counter = retest counter-screen: BB721 constitutive quorum sensing luminescence decrease | inhibition, % at 7.5 µM | Vibrio harveyi BB721 luminescence, 9 h | shares compounds with AI-2 QS mod | actives 95% (n = 750);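 active = inhibition above about 80% in every replicate, not just on average, limit read from the data; inconclusive = at least half of replicates past the limit, but not all; inactive = fewer than half of replicates past the limit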
BB721 growth = retest Vibrio harveyi BB721 growth inhibition. shares compounds with AI-2 QS mod. OD600 absorbance, 9 h. growth inhibition, % at 7.5 µM. actives 3% (n = 750);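 active = every replicate shows growth inhibition above 50%; inconclusive = at least half but not all replicates above 50% inhibition; inactive = under half of replicates above 50% inhibition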
AI-2 QS JMH597 = Vibrio harveyi AI-2 signaling luminescence modulation – JMH597 strain, confirmation; actives 97% (n = 750); shares compounds with AI-2 QS mod; inhibition, % at 7.5 µM; Vibrio harveyi JMH597 AI-2 quorum sensing luminescence, 9 h; luxN and CqsS knockout, AI-2 only;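 active = every replicate shows more than 75% inhibition of signal versus neutral control wells; inconclusive = half to three quarters of replicates exceed 75% inhibition; inactive = fewer than half of replicates exceed 75% inhibition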
* = called active by the depositor.

`COc1ccc(CNC(=S)Nc2cccc(C)c2)cc1` gave A1 inh 1, ATG4B inhibitor 8, HDAC3 inh 0, AI-2 QS mod -51, HKDC1 inhibitor 0 and LANA-H2A inh 8.
`O=[N+]([O-])c1ccc(N/N=C/c2cccc(O)c2O)cc1` gave A1 inh -3, ATG4B inhibitor 3, HDAC3 inh 9, AI-2 QS mod -82*, HKDC1 inhibitor 6, LANA-H2A inh 0, JMH597 growth rt 33, BB721 lum counter 93*, BB721 growth 16 and AI-2 QS JMH597 96*.
`Cc1ccc(O)c(CNc2cnc3ccccc3c2)c1` gave A1 inh 1, ATG4B inhibitor -6, HDAC3 inh -7, AI-2 QS mod -97*, HKDC1 inhibitor 8, LANA-H2A inh -1, JMH597 growth rt -25, BB721 lum counter 99*, BB721 growth -22 and AI-2 QS JMH597 99*.
For O=C(NNS(=O)(=O)c1ccc(Cl)cc1)c1ccc(S(=O)(=O)N2CCCCC2)cc1 the results were A1 inh 1, ATG4B inhibitor 7, HDAC3 inh -5, AI-2 QS mod -97*, HKDC1 inhibitor -9, LANA-H2A inh -7, JMH597 growth rt 10, BB721 lum counter 100*, BB721 growth -17 and AI-2 QS JMH597 100*.
`O=C(Nc1ccc(S(=O)(=O)N2CCOCC2)cc1)c1ccco1` gave A1 inh 3, ATG4B inhibitor -4, AI-2 QS mod 22, HKDC1 inhibitor -3 and LANA-H2A inh 0.
Screening O=C(/C=C/c1ccc(Br)cc1)NCc1cccs1 returned A1 inh -1, ATG4B inhibitor 2, HDAC3 inh 8, AI-2 QS mod -31, HKDC1 inhibitor 9 and LANA-H2A inh -5.
Cc1ccc(CSc2nnc(-c3cccnc3)n2N)cc1 was read as A1 inh 0, ATG4B inhibitor -4, HDAC3 inh 4, AI-2 QS mod -90*, HKDC1 inhibitor -8, LANA-H2A inh 0, JMH597 growth rt -8, BB721 lum counter 96*, BB721 growth -1 and AI-2 QS JMH597 97*.
COc1cccc(CNC(=O)N2CCN(c3ccccc3Cl)CC2)c1 was read as A1 inh 0, ATG4B inhibitor 24, HDAC3 inh -5, HKDC1 inhibitor -2 and LANA-H2A inh 0.
Screening COc1cccc(NC(=O)CN2C(=O)NC(C)(c3ccc(C)cc3)C2=O)c1 (stereo not given) returned A1 inh 1, ATG4B inhibitor 0, HDAC3 inh 2, AI-2 QS mod -90*, HKDC1 inhibitor -3, LANA-H2A inh -3, JMH597 growth rt 21, BB721 lum counter 92*, BB721 growth 25 and AI-2 QS JMH597 95*.
For COc1ccc(CNc2ccc(N3CCOCC3)cc2)cc1 the results were A1 inh 1, ATG4B inhibitor 0, HDAC3 inh -5, AI-2 QS mod 54, HKDC1 inhibitor 0 and LANA-H2A inh -7.
Cc1onc(-c2ccccc2)c1C(=O)NC(=S)NNC(=O)c1ccc(O)cc1O was read as A1 inh 0, ATG4B inhibitor 5, HDAC3 inh 3, AI-2 QS mod -1, HKDC1 inhibitor -40 and LANA-H2A inh 1.
